Rows were chosen to be rich in hits. Some 2.7% of all compounds tested hit in one or more screens of this group.
ASAP1 inh = inhibitors of human ASAP1 ArfGAP activity, primary screen, biochemical, fluorescence polarization. Arf-GAP with SH3 domain, ANK repeat and PH domain-containing protein 1 (Homo sapiens), …. ASAP1-stimulated ARF1 GTP hydrolysis, GDP FP detection. inhibition, % at 16.5 µM. hit rate 0.19% among 360,000. AID 624377, 2012; in the data active = inhibition above about 25%
bovine MsrA act = bovine MsrA enzyme activators, primary screen, biochemical, absorbance, HTS | Methionine sulfoxide reductase A (Bos taurus) | purified bovine MsrA, absorbance read-out | activation, % at 10.6 µM | hit rate 0.3% among 360,000 | AID 602163, 2012; in the data active = activation above about 7.5%
sPLA2-III inh = human group III sPLA2 inhibitors, primary screen, biochemical, QFRET, BODIPY PC-A2 liposome substrate; inhibition, % at 12.2 µM; hit rate 0.56% among 370,000; QFRET BODIPY PC-A2 liposome hydrolysis, fluorescence; AID 743126, 2013; Group 3 secretory phospholipase A2 (Homo sapiens), Q9NZ20;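 active = inhibition above mean plus 3 SD of compounds lying within the high and low control bounds, cut at about 19% in these data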
Target sequence (Q9NZ20 whole entry, looked up): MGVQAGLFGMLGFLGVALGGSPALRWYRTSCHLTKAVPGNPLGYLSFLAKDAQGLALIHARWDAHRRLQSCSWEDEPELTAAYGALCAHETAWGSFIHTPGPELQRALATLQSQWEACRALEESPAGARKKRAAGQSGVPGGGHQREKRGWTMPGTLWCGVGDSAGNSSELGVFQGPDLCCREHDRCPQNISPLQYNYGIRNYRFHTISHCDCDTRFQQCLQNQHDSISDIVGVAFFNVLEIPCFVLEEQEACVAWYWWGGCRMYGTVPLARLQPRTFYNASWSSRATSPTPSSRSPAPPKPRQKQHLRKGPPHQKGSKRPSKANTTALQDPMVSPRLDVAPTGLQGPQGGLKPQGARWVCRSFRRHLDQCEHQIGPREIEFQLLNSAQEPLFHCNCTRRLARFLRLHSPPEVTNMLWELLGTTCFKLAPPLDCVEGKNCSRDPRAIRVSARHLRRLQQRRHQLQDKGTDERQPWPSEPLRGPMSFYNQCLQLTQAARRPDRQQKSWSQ
NR1D1 modulator = modulators of Rev-erb alpha DNA binding, primary screen, biochemical, FITC-DNA, fluorescence polarization, uHTS; hit rate 0.79% among 370,000; activity, % at 10 µM; AID 1259318, 2017; Rev-erbα–FITC-DNA binding, 90 min;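 active = activity above about 14%, limit read from the data; passing the limit was not always enough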
ARFGAP1 inh = inhibitors of rat ARFGAP1 GAP activity, primary screen, biochemical, fluorescence polarization, GDP tracer; ADP-ribosylation factor GTPase-activating protein 1 (Rattus norvegicus), Q62848; Arfgap1-stimulated ARF1 GTP hydrolysis, GDP FP detection; inhibition, % at 16.5 µM; hit rate 0.26% among 360,000; AID 651572, 2012;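 active = inhibition above a per-plate limit, mean inhibition of low control wells plus 3 SD, cut at about 25% in these data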
Target sequence (Q62848 1-136 limits assumed): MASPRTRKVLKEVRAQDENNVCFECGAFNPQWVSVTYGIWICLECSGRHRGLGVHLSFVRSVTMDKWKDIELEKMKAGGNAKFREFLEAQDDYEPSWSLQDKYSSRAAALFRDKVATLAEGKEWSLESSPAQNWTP
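system = rat Arfgap1 catalytic domain, aa 1-136 | technique = FP, GDP Alexa 633 tracer displaced from anti-GDP antibody, 620/688 nm | compound = one concentration, 16.5 µM, DMSO 1.26% | medium = HEPES-based buffer, pH 7.5 | timing = compound-enzyme preincubation 20 min, reaction 120 min, detection 60 min, 25 °C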
MsrA inh = bovine MsrA enzyme inhibitors, primary screen, biochemical, absorbance, HTS. AID 651718, 2012. inhibition, % at 15.5 µM. hit rate 0.75% among 360,000. Methionine sulfoxide reductase A (Bos taurus). purified bovine MsrA, absorbance read-out; in the data active = inhibition above about 4.5%
NR1D1 mod conf = modulators of Rev-erb alpha DNA binding, confirmation, biochemical, FITC-DNA, fluorescence polarization, single point. shares compounds with NR1D1 modulator. 90 min. activation, % at 25 µM. hit rate 61% among 3,000. AID 1259319, 2017;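 active = activation at or above a set limit, or at least 3 SD above the negative control mean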
RORg DNA counter = modulation of RORgamma DNA binding, dose response, counter-screen for Rev-erb alpha modulator project, biochemical, fluorescence polarization, FITC-DNA. hit rate 8% among 910. shares compounds with NR1D1 modulator. purified RORgamma protein-FITC-DNA binding. IC50, µM;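 active = Compounds whose fitted half-maximal concentration for disrupting protein-DNA binding is below 10 micromolar; the record names Rev-erb in its text, so the target is in doubt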
Numbers stand for hits; 0 = inactive; - = no result shown.

SMILES	ASAP1 inh	bovine MsrA act	sPLA2-III inh	NR1D1 modulator	ARFGAP1 inh	MsrA inh	NR1D1 mod conf	others
Cc1ccc(-c2nc(C)c(C(=O)O)s2)cc1	0	0	0	0	0	0	-
CN(CC(=O)Nc1ccccc1C(F)(F)F)C(=O)CCc1nc2sc3c(c2c(=O)[nH]1)CCCC3	0	0	0	30	0	0	22
Cc1c(C(C)(C)C)sc(=NC(=O)c2ccccc2O)n1C	0	0	0	21	0	0	0
C=CCSc1nc(-c2ccc3c(c2)OCO3)cc(C(F)(F)F)c1C#N	0	0	0	25	0	0	20
O=C(Nc1ccc(F)c(C(F)(F)F)c1)Nc1nnc(-c2ccncc2)s1	-	-	0	0	-	-	-
Cc1n[nH]c(=S)n(NC(=O)CC(=O)Nn2c(=S)[nH]nc(C)c2=O)c1=O	0	0	0	16	0	0	0
NC1[C@H]2CN(c3nc4c(cc3F)c(=O)c(C(=O)O)cn4-c3ccc(F)cc3F)C[C@@H]12 (stereo partly drawn)	-	-	-	0	-	-	-
COC(=O)c1cc2cc(Cl)ccc2nc1SC	0	0	0	98	0	0	53	RORg DNA counter=0
CCC(=O)c1cn(CC(=O)Nc2ccccc2Cl)c2ccccc12	0	0	0	80	0	0	44	RORg DNA counter=0
Cc1cc2oc(C(=O)Nc3ccc(S(=O)(=O)Nc4ncccn4)cc3)c(C)c2cc1Cl	0	0	0	22	0	0	0
CCCn1c(=O)[nH]c(=O)c2c(C(=O)OCC)cc(-c3cccs3)nc21	0	0	0	30	0	0	27
COC(=O)[C@]12C[C@H](CC(=O)N3CCCC3)C(=O)N(CCC3=CCCCC3)C1=C[C@H](C(C)C)O[C@@H]2C1CC1	-	-	0	0	-	-	-
CC(CCN1CCC(C(O)(c2ccccc2)c2ccccc2)CC1)Oc1ccccc1C#N (stereo not drawn)	-	-	0	0	-	-	-
Cc1sc2nc(N3CCOCC3)[nH]c(=O)c2c1-c1ccccc1	0	0	0	94	0	0	128	RORg DNA counter=0
CCCOc1cccc(C2C(C(=O)c3ccco3)=C(O)C(=O)N2c2nnc(C)s2)c1 (stereo not drawn)	0	0	0	0	0	0	-
CCCN=C(C)c1c(-c2ccccc2)[nH]n(-c2nc3ccccc3s2)c1=O	0	0	0	58	0	0	40	RORg DNA counter=8.5
CCOc1ccc(/C=N/n2c(-c3n[nH]c4c3CCC4)n[nH]c2=S)cc1	-	-	0	0	-	-	-
CCOc1ccc(NC(=O)CC2CC(C)(C)OC2=O)cc1 (stereo not drawn)	0	0	0	0	0	0	-
Cc1cn2c(N)c(C=C3C=C(Cl)C(=O)C(Cl)=C3)c(=O)nc2s1	0	0	0	26	0	0	0
O=S(=O)(NN=C1CCCCCCC1)c1ccccc1	0	0	0	0	0	0	-
C#CCN1CC(N(C)CCOC(=O)c2cc(C)cc(C)c2)CS1(=O)=O (stereo not drawn)	-	-	0	0	-	-	-
Cc1cc(Nc2ccccc2)nc(-c2ccccc2O)n1	0	0	0	0	0	0	-
CCC[C@H]1[C@@H](NCc2cccs2)CC[C@@]23CCCN2C(=O)CCC[C@@H]13	-	-	0	21	-	-	11
COc1ccccc1CNC(=O)NNC(=O)CCn1nc(C)c([N+](=O)[O-])c1C	-	-	0	0	-	-	-
COC(=O)CSc1n[nH]c(=S)s1	0	0	0	0	0	0	-
SMILES	ASAP1 inh	bovine MsrA act	sPLA2-III inh	NR1D1 modulator	ARFGAP1 inh	MsrA inh	NR1D1 mod conf	others
CCOc1ccc(-n2c(SCC(=O)N3CCc4ccccc43)nnc2-c2c[nH]c3ccccc23)cc1	0	0	0	93	0	0	24
CC1=CC2C3C(=O)N(c4ccccc4)C(=O)C3C1C(=O)C2(O)C(C)C (stereo not drawn)	0	-	0	0	0	0	-
CN(C)c1ccc(P(=O)(Nc2ccccc2)N2CCOCC2)c(NC(=O)c2cccs2)c1 (stereo not drawn)	0	0	0	42	0	0	19
CCOC(=O)/C=C1/SCC(=O)N1CCOc1cccc(Br)c1	0	0	0	24	0	0	12
CC(C)(S)C(N)C(=O)O (stereo not drawn)	-	-	-	0	-	-	-
CCC(C)NC(=O)CSc1nc2ccsc2c(=O)n1-c1ccc(OC)cc1 (stereo not drawn)	0	0	0	0	0	0	-
COC[C@H]1CCCN1c1ccc2c(c1)O[C@H]1CCN(C1)S2(=O)=O	-	-	0	0	-	-	-
Cc1cnc(NC(=O)c2cc3c(C)nn(-c4ccccc4)c3s2)s1	0	0	0	40	0	0	35	RORg DNA counter=0
O=S1(=O)c2ccc(N3CCSCC3)cc2Oc2ccccc2CN1Cc1cn(Cc2ccc(F)cc2)nn1	-	-	0	20	-	-	19
COc1ccc(C(C)=O)cc1CSc1nc2ccccc2c(=O)n1-c1cccc(C)c1	0	0	0	39	0	0	36	RORg DNA counter=9.4
COCCN(CCOC)Cc1cc(=O)oc2cc3c(cc12)CCC3	0	0	0	0	0	0	-
O=S(=O)(c1ccccc1)c1nc(-c2ccccc2)oc1N1CCCC1	0	0	0	16	0	0	0
Cc1cc2oc(=O)cc(COC(=O)c3n[nH]c4ccccc34)c2cc1C	0	0	0	23	0	0	0
Nc1ncnc2c1ncn2[C@@H]1O[C@H](C(=O)N[C@@H](CCc2ccccc2)C(=O)N2CCN(CC(=O)N3CCCC3)CC2)[C@@H](O)[C@H]1O	0	-	0	0	0	0	-
COc1ccc(C(=O)NNC(=O)C(Cc2ccc(O)cc2)NC(=O)c2ccccc2NC(=O)c2ccc(OC)cc2)cc1 (stereo not drawn)	0	0	0	45	0	0	36	RORg DNA counter=0
